# SUMO Mot1 rescue: blocks SUMOylation pathway, rescuing yeast Mot1-301 growth | S. cerevisiae Mot1-301 growth rescue, ATP luminescence, 38.5C; percent above DMSO median, 100 means doubled | growth rescue, % at 18.8 µM | 320,000 tested, 1% active | AID 2716;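 active = every valid replicate shows activation above 250% relative to neutral control wells; inactive = the rest, any valid replicate at or below 250%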;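 note: OY570 slx delta 5 strain wells were the positive control but not used for scaling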
# T cruzi inh: blocks replication of Trypanosoma cruzi; T. cruzi beta-gal in NIH3T3, luminescence, 90 h; AID 1885; inhibition, % (test concentration not listed); 300,000 tested, 1.4% active;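 active = mean inhibition across valid replicates above about 55%, limit read from the data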;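 note: signal also drops with host cell toxicity which is not excluded here; 0% = plate median of DMSO wells and 100% = zero luminescence signal; higher percent means less beta-gal luminescence so fewer parasites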
#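 System: NIH/3T3 fibroblasts plus reporter T. cruzi. Medium: DMEM plus 2% FBS. Probe or stimulus: 5000 reporter trypomastigotes per well. Compound: single 50 nL compound addition per well in DMSO. Incubation: co-culture of at least 90 h after 3 h attachment. Detection: GalScreen β-gal luminescence, detergent lysis, 60 min. Evaluation: parasite load inhibition, %.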
# Beta apoptosis: beta cell apoptosis inhibition | INS-1E cytokine-induced death, ATP luminescence, 48 h; percent of positive-control rescue, neutral wells zero | 300,000 tested, 0.8% active | protection from apoptosis, % (no concentration beside the values) | AID 435005;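 active = Every replicate reaches about 75%, or at least half do and their mean reaches it too, limit read from the data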;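 note: 0% = cytokine-treated negative control wells and 100% = positive control rescue; higher means more ATP so stronger rescue from cytokine killing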
# CSC inhib: cancer stem cell inhibition | cancer stem cell-like cells viability, luminescence | inhibition, % at 7.5 µM | 300,000 tested, 1.1% active; in the data active = inhibition above about 75%; tested in HMLE shEcad cells
# Efflux pump inh: inhibitors of Candida antifungal efflux pumps expressed in yeast. S. cerevisiae Candida pump triplex, Nile Red efflux. inhibition, % at 10 µM. 330,000 tested, 0.44% active;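 active = plate passing quality check with inhibition over a set limit, or well fluorescence over plate mean plus 4 SD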;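 note: Nile Red retained in pooled yeast measured as flow cytometry median fluorescence; 0% = buffer negative control and 100% = Enniatin B positive control; higher means more Nile Red kept so more efflux inhibition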
# WT yeast gro inh: growth inhibition of WT yeast, mitochondrial fusion screen; 190,000 tested, 2.1% active; mitochondrial fusion phenotypic screen, WT strain; inhibition, % at 10 µM; in the data active = inhibition above about 58%; tested in S. cerevisiae
# Mot1 SUMO dose: SUMO pathway inhibitors in yeast Mot1-301 growth; shares compounds with SUMO Mot1 rescue; S. cerevisiae Mot1-301 galactose growth, ATP luminescence, 24 h; -100 = growth of slx-deleted rescue strain; growth activity, percent, % at 42 µM; 2,300 tested, under 10 active;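 active = Signal drops as the depositor expects, and the fitted half-maximal dose is no more than ten times the top valid tested dose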;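 note: more negative values mean stronger growth rescue toward the control strain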
# Cmpd fluor yeast: counter-screen for efflux pump inhibitors: compound fluorescence | shares compounds with Efflux pump inh | S. cerevisiae AD/pABC3, flow cytometry | fluorescence ratio to DMSO, % at 10 µM | 1,700 tested, 4% active;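 active = fluorescence ratio to DMSO above its plate's cutoff, the plate mean ratio plus 5 SD, cut at about 210% in these data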;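 note: unstained yeast with no Nile Red so the signal is compound autofluorescence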
# CaMdr1 efflux inh: blocks the Candida albicans Mdr1 efflux pump in yeast. 1,700 tested, 1% active. S. cerevisiae AD/CaMDR1, Nile Red efflux, flow cytometry. AID 588518. inhibition, % at 10 µM. shares compounds with Efflux pump inh; in the data active = inhibition above about 26%;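 note: 0% = DMSO vehicle and 100% = reference inhibitor; higher means more Nile Red retained so more efflux inhibition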
# Cdr2 pump inh: blocks the Candida albicans Cdr2 efflux pump in yeast; shares compounds with Efflux pump inh; S. cerevisiae AD/CaCDR2, Nile Red retention, flow cytometry; Nile Red retention ratio vs DMSO, % at 10 µM; 1,700 tested, 4% active; AID 588520; in the data active = Nile Red retention ratio vs DMSO above about 190%;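 note: higher ratio means more blocking of Cdr2 efflux of the dye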
# Cdr1 pump inh: blocks the Candida albicans Cdr1 efflux pump in yeast | S. cerevisiae AD/CaCDR1, Nile Red efflux, flow cytometry | inhibition, % at 10 µM | shares compounds with Efflux pump inh | 1,700 tested, 1% active;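 active = inhibition above the screen-wide mean plus twice its standard deviation, cut at about 32% in these data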
# Active calls of the source: *; . = no result shown. Compounds with a hit are over-represented: about 4.8% of the library has one in this group of screens.
SMILES,SUMO Mot1 rescue,T cruzi inh,Beta apoptosis,CSC inhib,Efflux pump inh,WT yeast gro inh,Cmpd fluor yeast,CaMdr1 efflux inh,Cdr2 pump inh,Cdr1 pump inh,others
O=C(CSc1nc(NS(=O)(=O)c2ccccc2)cc(=O)[nH]1)Nc1ccc(Cl)cc1,.,.,.,.,.,4,.,.,.,.,
COc1ccccc1Cn1c(=O)c2ccccc2n2c(SCC(=O)N3CCCCC3)nnc12,-22,12,.,23,1.6*,-1,111,0,110,0,
O=c1[nH]nc(SCc2ccccc2)n1C1CC2C=CC1C2 (stereo not given),-12,9,-1,32,0,.,.,.,.,.,
Cc1ccc(CC(NC(=O)c2ccccc2)C(=O)NC(C)C(=O)O)cc1 (stereo not given),-10,0,-6,-2,1.5*,23,98,-1,91,0,
COc1ccc(OC)c(S(=O)(=O)Nc2cccc3c(O)cccc23)c1,-1,-3,-2,17,0,.,.,.,.,.,
CCOC(=O)c1ccccc1NC(=O)C1CC(=O)N(C2CCCCC2)C1 (stereo not given),385*,1,0,1,6.2*,.,108,0,94,0,Mot1 SUMO dose=-1
CC(C)(C)NC(=O)NC(=O)CN1CCN(S(=O)(=O)c2ccc3c(c2)CCCC3)CC1,1,45,-1,1,0,.,.,.,.,.,
CCOc1cc(/C=C2\SC(=Nc3ccc(F)cc3)N(c3ccc(F)cc3)C2=O)ccc1OCC(=O)O,4,-1,-4,-2,0,-5,.,.,.,.,
Cc1ccc(C(=O)NCC(=O)OCc2csc(-c3ccccc3)n2)cc1,-7,10,-8,-6,6.8*,15,109,0,110,0,
COc1ccc2c(c1)OC[C@H]1[C@H]2N2C(=O)c3cc(OC)c(OC)cc3NC(=O)[C@@]2(C)[C@H]1c1ccccc1,485*,.,12,4,48*,.,539*,79*,112,34*,Mot1 SUMO dose=-1
COc1ccccc1C(=O)N(NC(=O)Oc1ccccc1)C(C)(C)C,549*,4,4,-5,5.8*,-10,99,0,112,0,Mot1 SUMO dose=0
Cc1cc(C)cc(-n2ncc3c2CCCC3NC(=O)c2cc(C)[nH]n2)c1 (stereo not given),641*,36,3,0,0,.,106,0,98,0,Mot1 SUMO dose=0
CCn1c(=S)sc2c(=O)n(-c3ccccc3)c(SC)nc21,-4,14,9,-2,0,23,.,.,.,.,
COCCn1c(C)cc(C(=O)CSc2nc(C)nc3sc4c(c23)CCC4)c1C,295,6,5,.,1.6*,.,110,0,112,0,
CCOc1ccccc1OCCCC(=O)N(CC)CC(=O)Nc1ccc(NC(C)=O)cc1,8,-4,-3,-3,0,.,.,.,.,.,
NC1=NC[C@@H](Cc2ccc(O)cc2)N1CCCCC1CCCCC1,57,33,57,23,1.0*,.,111,0,116,0,
COCCn1c(SCC(=O)Nc2sccc2C(N)=O)nnc1-c1ccncc1,2,.,-1,5,0,-1,.,.,.,.,
COc1cccc(NC(=O)CC(=O)c2ccc([N+](=O)[O-])cc2)c1,197,-8,6,19,0,.,.,.,.,.,
CCCCn1c(N)c(N(CC(C)C)C(=O)CN2C(=O)NC3(CC(C)CC(C)(C)C3)C2=O)c(=O)[nH]c1=O (stereo not given),-8,3,-1,6,0.9*,.,98,0,102,0,
COc1cc(/C=C2\SC(=S)N(Nc3ncc(C(F)(F)F)cc3Cl)C2=O)ccc1O,-7,19,-6,51,0,83*,478*,0,97,0,
C[C@@]12C(=O)Nc3ccc(F)cc3C(=O)N1[C@H]1c3cc(Cl)ccc3OC[C@@H]1[C@@H]2c1ccccc1,409*,.,16,57,0,.,128,0,127,0,Mot1 SUMO dose=-1
Cc1ccc(OCCOCCN2CCN(C)CC2)c(C(C)(C)C)c1,5,51,-1,59,0,.,.,.,.,.,
CC1Cc2cc(S(=O)(=O)NCc3ccccc3)ccc2N1C(=O)C1CC1 (stereo not given),150,20,10,-11,0,.,.,.,.,.,
Cc1ccc(NC(=O)c2cccs2)cc1[N+](=O)[O-],.,-11,11,-4,0,9,.,.,.,.,
CC(=O)Nc1cccc(NC(=O)c2cc(-c3cccnc3)nc3ccc(Br)cc23)c1,-4,-6,35,33,0,2,.,.,.,.,
SMILES,SUMO Mot1 rescue,T cruzi inh,Beta apoptosis,CSC inhib,Efflux pump inh,WT yeast gro inh,Cmpd fluor yeast,CaMdr1 efflux inh,Cdr2 pump inh,Cdr1 pump inh,others
CCOC(=O)C1NN=C(C(=O)c2ccccc2)C1c1ccc(OC)cc1 (stereo not given),2,12,-4,-7,1.4*,9,100,0,112,0,
CC(C)N1C(=O)CC(Nc2ccc(N3CCOCC3)cc2)C1=O (stereo not given),11,-16,-1,-15,0,-11,.,.,.,.,
COc1ccccc1C(=O)NC(CCSC)C(=O)NNC(=O)c1ccccc1O (stereo not given),1,.,7,32,0,.,.,.,.,.,
COC(=O)c1ccc(CN2CCC(Oc3cccc(C(=O)N4CCCC4)c3)CC2)cc1,-27,-11,-1,9,5.3*,.,116,0,117,0,
O=C(CCCC(=O)Nc1ccc(Br)cc1)N/N=C/c1ccccc1,0,-4,-3,3,5,.,.,.,.,.,
O=C(COc1ccccc1Cl)c1ccc[nH]1,788*,1,.,28,0.7*,3,96,0,109,0,Mot1 SUMO dose=1
N#CCCn1cc(/C=N/O)c(-c2ccc(Cl)cc2)n1,-19,3,-9,-8,6.7*,9,104,0,103,0,
CC(=O)c1c(N2CCN(C)CC2)[nH]c(-c2ccccc2)nc1=S,-5,44,1,-18,1.5*,-6,103,0,152,0,

# Screening results (PubChem BioAssay)
